Screens deposited in PubChem by several laboratories.
Most compounds without a hit are left out; they make up all but 0.79% or so of the library.
UCH37 DUB inh: inhibitors of human deubiquitinating enzyme UCH37; actives 0.33% (n = 330,000); inhibition, % (concentration not given with the values); purified proteasome/UCH37, Ub-AMC cleavage fluorescence;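 active = mean inhibition over replicate wells above about 20%, limit read from the data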
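System: Proteasome-associated human UCH37 deubiquitinase; Input: 0.15 nM proteasome in added enzyme buffer; Also added: Ub-AMC substrate from 1 µM stock; Incubation: 30 min compound-proteasome preincubation then 25 min substrate reaction, room temperature; Detection: fluorescence, ex 355 nm, em 460 nm; Read-out: % inhibition of Ub-AMC cleavage fluorescence; Benchmarks: no-proteasome and no-compound wells.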
PKA-R1A act: activators of PKA-R1A complex; P00514+P68181; PKA-R1A dissociation, Cy5-IP20 fluorescence polarization; scaled: DMSO 0%, 113 µM cGMP 100%; activation, % at 11.4 µM; actives 0.083% (n = 340,000); AID 504707;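 active = percent activation above the mean of all tested compounds plus 3 SD, cut at about 19% in these data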;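 note: higher means more PKAc released from R1A so a rise in polarization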
PKA-R2B act: activates the human PKA-R2B holoenzyme complex. actives 0.079% (n = 340,000). AID 504700. P22694+P31323. PKA-R2B holoenzyme dissociation, Cy5-IP20 fluorescence polarization; R2B truncated from residue 108, S112A mutant; 0% DMSO only, 100% 113 µM cGMP. activation, % at 11.4 µM;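 active = activation above a cutoff set at the mean over all compounds plus 3 SD, cut at about 18% in these data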;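 note: higher means more holoenzyme dissociation and a rise in polarization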
Target sequence (P31323 whole entry, looked up, other chains not shown, the tested form may be a part): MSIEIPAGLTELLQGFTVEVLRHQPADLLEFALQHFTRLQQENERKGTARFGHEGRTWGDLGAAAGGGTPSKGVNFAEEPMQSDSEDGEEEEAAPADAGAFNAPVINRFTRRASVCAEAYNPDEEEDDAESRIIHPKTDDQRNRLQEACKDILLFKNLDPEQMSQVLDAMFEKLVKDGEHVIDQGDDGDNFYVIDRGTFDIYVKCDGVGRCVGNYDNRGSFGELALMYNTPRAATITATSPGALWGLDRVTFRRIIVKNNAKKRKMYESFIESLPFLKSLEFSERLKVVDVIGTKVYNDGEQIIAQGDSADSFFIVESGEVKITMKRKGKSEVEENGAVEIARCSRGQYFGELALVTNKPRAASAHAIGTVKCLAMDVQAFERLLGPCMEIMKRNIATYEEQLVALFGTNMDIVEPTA
Rin1-Abl PPI inh: blocks binding of human Rin1 to Abl; TR-FRET Rin1/Abl binding, biochemical; inhibition, % at 7.35 µM; actives 0.4% (n = 360,000); in the data active = inhibition above about 5%, passing the limit was not always enough
Rin1 Abl conf: Rin1-Abl interaction inhibition confirmation; shares compounds with Rin1-Abl PPI inh; TR-FRET Rin1-Abl binding, purified proteins; inhibition, % at 7.35 µM; actives 49% (n = 1,300)
GFP quench: counter-screen for Rin1-Abl inhibitors: GFP fluorescence quenchers | shares compounds with Rin1-Abl PPI inh | inhibition, % at 6.75 µM | inhibitors/quenchers counterscreen | actives 8.5% (n = 1,300);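 note: ABL1-eGFP fusion protein alone without its partner RIN1-SBP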
GFP quench dose: counter-screen for Rin1-Abl inhibitors: GFP quenchers, dose response. IC50, µM. GFP fluorescence interference/quenching counterscreen. 230 tested, under 10 active. shares compounds with Rin1-Abl PPI inh; call rule not given here;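 note: ABL1-eGFP fusion protein alone without its RIN1 binding partner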
Large screens that a line does not name were inactive (follow-up assays come after a bar, where shown). Cut-off read from the data, not from the text of the source, unless noted: active = inhibition above about 6.5%; inactive = the rest.

O=C1NC2NC(=O)N([N+](=O)[O-])C2N1 (configuration not stated)	Rin1-Abl PPI inh 8.7 (no result: PKA-R1A act, PKA-R2B act) | Rin1 Abl conf 8.6 | GFP quench inactive
COc1ccc(CCN)cc1O	none
Oc1ccc(/C=N/NP(=S)(c2ccccc2)c2ccccc2)c(O)c1O	Rin1-Abl PPI inh 16 (no result: UCH37 DUB inh) | Rin1 Abl conf 9.0 | GFP quench inactive
Fc1ccccc1CCNCc1ccccc1	Rin1-Abl PPI inh 8.8 | Rin1 Abl conf inactive | GFP quench inactive
CCOC(=O)C(C)Oc1cc(C)cc2oc(=O)c3c(c12)CCCC3 (configuration not stated)	none
O=C(O)CCCCC1SCC2NC(=O)NC21 (configuration not stated)	Rin1-Abl PPI inh 86 (no result: UCH37 DUB inh) | Rin1 Abl conf 92 | GFP quench inactive | GFP quench dose inactive
CCOC(=O)c1ccc(NC(=O)NC2CC3CCC(C2)N3)cc1 (configuration not stated)	Rin1-Abl PPI inh 18 | Rin1 Abl conf 26 | GFP quench inactive | GFP quench dose inactive
Fc1ccc(CNCCc2ccccc2F)cc1	none
CC(=O)CC(c1ccc2c(c1)OCO2)c1c(O)c2ccccc2oc1=O (configuration not stated)	none (no result: UCH37 DUB inh)
O=C(CNC(=O)OCc1ccccc1)Nc1ccc(Br)cc1C(=O)c1ccccc1	none
Oc1ccccc1/C=N/NP(=S)(c1ccccc1)c1ccccc1	none (no result: UCH37 DUB inh)
C[C@]12CCC3C(C(=O)C[C@H]4C[C@@H](O)CC[C@]34C)C1CCC2=O (some centres not stated)	Rin1-Abl PPI inh 21 | Rin1 Abl conf 20 | GFP quench inactive | GFP quench dose inactive
CCCCCc1cc(O)c2c3c(c(=O)oc2c1)CN(C)CC3	Rin1-Abl PPI inh 8.0 | Rin1 Abl conf inactive | GFP quench inactive
CCc1nnc(NC(=O)CCc2nc(C3=CCN(C)CC3)no2)s1	Rin1-Abl PPI inh 63 | Rin1 Abl conf 62 | GFP quench inactive | GFP quench dose inactive
COCCCn1c(N)c(C(=O)NCCC(C)C)c2nc3ccccc3nc21	Rin1-Abl PPI inh 22 | Rin1 Abl conf inactive | GFP quench inactive
COc1ccc2nc(NC(=O)CCc3nc(C4=CCN(C)CC4)no3)sc2c1	Rin1-Abl PPI inh 75 | Rin1 Abl conf 80 | GFP quench inactive | GFP quench dose inactive
CC(=NCCc1ccccc1)c1c(O)n(C)c(=O)n(C)c1=O	none
NCCc1cc(O)c(O)cc1O	Rin1-Abl PPI inh 39 (no result: UCH37 DUB inh) | Rin1 Abl conf 41 | GFP quench 8.7
CCOCCCn1c(N)c(C(=O)Nc2sc3c(c2C(=O)OC)CCCC3)c2nc3ccccc3nc21	Rin1-Abl PPI inh 22 | Rin1 Abl conf inactive | GFP quench inactive
COc1cc(N)c(Cl)cc1C(=O)NC1CN2CCC1CC2 (configuration not stated)	none (no result: PKA-R1A act, PKA-R2B act, Rin1-Abl PPI inh)
OC(c1ccccc1)(c1ccccc1)C1CN2CCC1CC2 (configuration not stated)	none
CC(=O)NCC1=C(c2cccc3ccccc23)C[C@@H]2CC[C@H]1N2Cc1ccco1	none (no result: UCH37 DUB inh)
